# Experimental data from different studies.
# Lines come from different studies, so protocols differ.
# CDK9: Cyclin-dependent kinase 9 (CDK9, Homo sapiens, UniProt P50750)
SMILES,target,assay,test system,setting,endpoint,result
C[C@H]1CC[C@H](n2c3cnccc3c3cnc(Nc4ccc5c(n4)CCN(C(=O)CO)C5)nc32)CC1,CDK9,cell-free assay,,1 µM,remaining signal,60%
C1=C/COCc2cc(ccc2OCCN2CCCC2)Nc2nccc(n2)-c2cccc(c2)COC/1,CDK9,binding,,0.1 µM,remaining binding,64%
C=CC(=O)N1CCC([C@@H]2CCNc3c(C(N)=O)c(-c4ccc(Oc5ccccc5)cc4)nn32)CC1,CDK9,"enzyme activity, inhibitor",,1 µM,inhibition,0%
CC(C)(C)c1cnc(CSc2cnc(NC(=O)C3CCN(C(=O)CCCCCCCCCCCN4Cc5cc6c(cc5C4)C(=O)N(C4CCC(=O)NC4=O)C6=O)CC3)s2)o1 (stereo not drawn),CDK9,"protein level, degrader, western blot",TC-71,25 nM,inhibition,78%
CO[C@@H]1[C@H](N(C)C(=O)c2ccccc2)C[C@H]2O[C@]1(C)n1c3ccccc3c3c4c(c5c6ccccc6n2c5c31)C(=O)NC4,CDK9,"enzyme activity, inhibitor",,1 µM,inhibition,3%
Cc1cc(S(=O)(=O)N[C@H]2CC[C@H](CN3CCN(c4ccc(C5CCC(=O)NC5=O)cc4F)CC3)CC2)ccc1Nc1ncc(C(F)(F)F)c(N2CCC[C@](C)(O)C2)n1 (stereo partly drawn),CDK9,"binding, competition with immobilised ligand",,1 µM,remaining binding,78%
CC(C)(C)c1cnc(CSc2cnc(NC(=O)C3CCN(C(=O)CCCCN4Cc5cc6c(cc5C4)C(=O)N(C4CCC(=O)NC4=O)C6=O)CC3)s2)o1 (stereo not drawn),CDK9,"protein level, degrader, western blot",TC-71,25 nM,inhibition,80.1%
CNS(=O)(=O)c1ccc(Nc2ncc(C(F)(F)F)c(N3CCC[C@](C)(O)C3)n2)c(C)c1,CDK9,"binding, competition with immobilised ligand",,1 µM,remaining binding,98%
CC(C)(C)c1cnc(CSc2cnc(NC(=O)C3CCN(C(=O)CCCCCCCN4Cc5cc6c(cc5C4)C(=O)N(C4CCC(=O)NC4=O)C6=O)CC3)s2)o1 (stereo not drawn),CDK9,"protein level, degrader, western blot",TC-71,25 nM,inhibition,94.4%
Cc1ccc(NC(=O)c2ccnc(C(F)(F)F)c2)cc1-c1cc(OCCO)nc(N2CCOCC2)c1,CDK9,binding,,1 µM,remaining binding,100%
CC(C)(C)c1cnc(CSc2cnc(NC(=O)C3CCN(CC(=O)NCCOCCOCCOCCNc4cccc5c4C(=O)N(C4CCC(=O)NC4=O)C5=O)CC3)s2)o1 (stereo not drawn),CDK9,"protein level, degrader, western blot",TC-71,25 nM,inhibition,36.8%
COc1ccc2oc(-c3ccc4nc(N)oc4c3)c/c(=N\c3ccccc3NC(=O)CCN)c2c1,"Cyclin-dependent kinase 9, with cyclin T1 (CDK9, Homo sapiens, UniProt P50750)",binding,,1 µM,remaining binding,93%
